How the values were obtained:
Assay type in all cases: functional, Homo sapiens
[1] = system: T-24; assay: Percent of viable cells by survival assay (colony forming) in T24 bladder carcinoma cells at 1 uM in the presence of DMSO
In short: (§1)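 Colony-forming survival assay in T24 bladder carcinoma cells. Compound was given alongside DMSO alone or methyl methanesulfonate (MMS) at 110, 150 or 200 μM. Survival is expressed relative to the DMSO-only control, set at 100. Values are the average of two independent experiments.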

[2] = system: T-24; assay: Percent of viable cells by survival assay (colony forming) in T24 bladder carcinoma cells at 3 uM in the presence of DMSO; in short: as §1
[3] = system: T-24; assay: Percent of viable cells by survival assay (colony forming) in T24 bladder carcinoma cells at 1 uM in the presence of 110 uM MMS; in short: as §1
[4] = system: T-24; assay: Percent of viable cells by survival assay (colony forming) in T24 bladder carcinoma cells at 1 uM in the presence of 150 uM MMS; in short: as §1
[5] = system: T-24; assay: Percent of viable cells by survival assay (colony forming) in T24 bladder carcinoma cells at 1 uM in the presence of 200 uM MMS; in short: as §1
[6] = system: T-24; assay: Percent of viable cells by survival assay (colony forming) in T24 bladder carcinoma cells at 3 uM in the presence of 110 uM MMS; in short: as §1
[7] = system: T-24; assay: Percent of viable cells by survival assay (colony forming) in T24 bladder carcinoma cells at 3 uM in the presence of 150 uM MMS; in short: as §1
[8] = system: T-24; assay: Percent of viable cells by survival assay (colony forming) in T24 bladder carcinoma cells at 3 uM in the presence of 200 uM MMS; in short: as §1

| SMILES | Viable cells [1] [%] | Viable cells [2] [%] | Viable cells [3] [%] | Viable cells [4] [%] | Viable cells [5] [%] | Viable cells [6] [%] | Viable cells [7] [%] | Viable cells [8] [%] |
| --- | --- | --- | --- | --- | --- | --- | --- | --- |
| COc1cc(Cn2c(=O)n(O)c(=O)c3c(C)csc32)cc2c1OCO2 | 100 | 86 | 24 | 12 | 2 | 11 | 6 | 0 |
| O=c1c2sccc2n(CC2COc3ccccc3O2)c(=O)n1O (stereo unspecified) | 96 | 87 | 18 | 6 | 4 | 11 | 5 | 4 |

From ChEMBL document CHEMBL1142827, “The identification and optimization of a N-hydroxy urea series of flap endonuclease 1 inhibitors” (Bioorg Med Chem Lett, 2005)
